About 1,000 (0.77%) of roughly 130,000 compounds were called active. About 1% were inconclusive and are not listed.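 Rule for the calls: active = activation at 2 µM above a set limit, confirmed on inspection of the cell images; inconclusive = above the set limit but not confirmed on image inspection; inactive = the rest.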 The entries come from a sample that favours actives as a whole.
Assay: activators of insulin promoter-driven GFP, primary screen, imaging, TRM-6 cells (human fetal islet line), eGFP reporter, cell count (AID 1296;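 for activation: share of cells whose green reporter signal exceeds an intensity cutoff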;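 for normalized cell count: cells counted after 48 h compound exposure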)
Settings: at 2 µM; activation: stronger effect = higher value, plate-scaled: unstimulated 0, stimulated control 100; normalized cell count: measured here: cell count (toxicity)
Summary of the method: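 Assay system: TRM-6 human fetal islet cells, insulin promoter–eGFP reporter; Also added: 0.75 µM tamoxifen as reporter inducer; Schedule: 15 h tamoxifen pre-treatment, 48 h compound treatment at 37 °C; Signal: fixed-cell fluorescence microscopy, eGFP plus Hoechst; Read-out: percent activation from GFP-positive cell fraction; Control set: stimulated and unstimulated wells.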

SMILES | activation | normalized cell count [%]
Cc1nc(SCc2ccc(F)cc2)c([N+](=O)[O-])[nH]1 | 9.09% (inactive) | 97.3
Cc1ccc2c(Cl)c(C(=O)NCCCn3ccnc3)sc2c1 | 352% (inactive) | 42
O=C(CN(c1cccc(Cl)c1)S(=O)(=O)c1ccccc1)NN=C1CCCC1 | -5.88% (inactive) | 82.1
Cc1ccc(/C=C(\C#N)C(=O)Nc2cccc3ncccc23)o1 | 2.7% (inactive) | 106
O=C(Nc1cccc(Cl)c1)Nc1nnc(-c2ccccc2)o1 | 4.65% (inactive) | 60.8
CC1=NNC(=O)C1CCC(=O)N/N=C\c1ccc(Cl)c(Cl)c1 (stereo not drawn) | 0% (inactive) | 124
CC1=NN(C(=O)Cc2ccc(C)cc2)C(O)(c2cccnc2)C1 (stereo not drawn) | -5.41% (inactive) | 170
O=C(CSc1nn(-c2ccc(F)cc2)c(=S)s1)NC1CCS(=O)(=O)C1 (stereo not drawn) | 5.88% (inactive) | 104
CCC1SC(CC)C(=O)N(CC(=O)NC2CCCCC2)C1=O (stereo not drawn) | -8.33% (inactive) | 80.9
Cc1noc(C)c1CCC(=O)O | 5.56% (inactive) | 134
COc1ccc(N(C(=O)c2ccc(C)cc2)S(=O)(=O)c2cccs2)cc1 | 3.85% (inactive) | 171
COc1ccccc1-c1nc(SC)n[nH]1 | -5.26% (inactive) | 131
COC(=O)c1ccc(Cc2ccccc2)o1 | -92.9% (inactive) | 83.1
Cc1cccc(NC(=O)C2CC(=O)OC23CCCC3)c1 (stereo not drawn) | 7.14% (inactive) | 75.4
CCCCOc1ccc(C(=O)NN2CCN(C)CC2)cc1 | 0% (inactive) | 149
O=S(=O)(c1cccs1)N1CCc2ccccc2C1 | -90.9% (inactive) | 90.9
Cn1nc(-c2ccc(N3CCOCC3)c(NC(=O)c3ccccc3)c2)c2ccccc2c1=O | 0% (inactive) | 95.6
CCCn1c(=S)[nH]c2ccc(C(F)(F)F)cc21 | 205% (active) | 78
O=C(Nc1ccccc1)c1ccc2nsnc2c1 | 193% (active) | 111
CC(C)(C)NC(=O)CN(C(=O)c1ccc(Cl)nc1)c1cccc2ccccc12 | 108% (inactive) | 93
Cc1ccccc1C(OCCN(C)C)C1CCCCC1 (stereo not drawn) | -9.38% (inactive) | 72.9
O=C(NC1CCCC1)C(NS(=O)(=O)c1ccc(Br)s1)c1ccccc1 (stereo not drawn) | 107% (inactive) | 72.4

SMILES | activation | normalized cell count [%]
Cn1nc(-c2ccccc2)c(-c2nc(-c3ccc(Cl)cc3)no2)c1Cl | 471% (active) | 71.1
CCOC(=O)c1c(NC(=O)C2CC=CCC2C(=O)O)sc(C)c1CC (stereo not drawn) | -5.88% (inactive) | 110
CSCc1ccc(C(=O)Nc2cc(C)cc(C)c2)cc1 | -9.09% (inactive) | 139
O=C(CSc1nc2ccc([N+](=O)[O-])cc2[nH]1)c1ccc(Cl)cc1 | -3.7% (inactive) | 85.9
O=C(CCCN1C(=O)/C(=C/c2ccco2)SC1=S)Nc1ccccc1 | 0% (inactive) | 158
CN1CCN(C(=O)/C(=C\c2ccc3c(c2)OCO3)NC(=O)c2cccs2)CC1 | -8.33% (inactive) | 121
CCN(CC(=O)NC(=O)NCc1ccccc1)Cc1nc2ccccc2c(=O)[nH]1 | 8.33% (inactive) | 68.7
COc1ccc(-c2noc(CSc3ccc(C)cc3)n2)cc1 | 521% (active) | 77.9
CCS(=O)(=O)Nc1cc(C(=O)OC)ccc1C(=O)OC | -6.67% (inactive) | 104
O=C(O)COc1ccc(/C=N/O)cc1Br | 8.33% (inactive) | 101
COC(=O)Cc1c(O)ccn(Cc2cccc(C(F)(F)F)c2)c1=O | 2.86% (inactive) | 159
CC1(C)C2CC=C(/C=N/NC(=O)c3ccc(Cl)cc3)C1C2 (stereo not drawn) | -3.33% (inactive) | 104
Cc1nc(CC(=O)NNS(=O)(=O)c2ccc(F)c(Cl)c2)cs1 | -7.69% (inactive) | 104
COC(=O)CSc1nnc(-c2cccnc2)o1 | 5.13% (inactive) | 134
COC(=O)CSc1nc(C)c2ccc(OC)cc2n1 | 438% (active) | 69.4
O=C(CCCN1C(=O)CCC1=O)Nc1ccc(Cl)c(C(F)(F)F)c1 | 444% (active) | 46.3
CN=C1S/C(=C\c2ccc(Sc3ccc(Cl)cc3)o2)C(=O)N1C | -2.7% (inactive) | 43.5
CCOc1nnc(C)c2c(C)n(-c3cccc(Cl)c3)nc12 | 162% (active) | 134
Cn1nccc1CNC(=O)c1ccnn1C | 7.69% (inactive) | 127
COCCn1c(SCC(=O)Nc2ccc3c(c2)CCC3)nc2ccccc2c1=O | 1.3% (inactive) | 117
CN(C)c1ccc(/C=C2\NC(=S)N(Cc3ccccc3)C2=O)cc1 | 170% [may fluoresce] (active) | 95.4
O=C(NCN1CCN(CCO)CC1)c1cnccn1 | 6.67% (inactive) | 83.1
